Compounds with a hit are over-represented: about 2.9% of the library has one in this group of screens.
IMP-1 inhibitor: blocks Pseudomonas aeruginosa IMP-1 metallo-beta-lactamase. AID 1556. actives 0.45% (n = 290,000). inhibition, % at 5.6 µM. purified IMP-1, nitrocefin hydrolysis, epi-absorbance fluorescence;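 active = inhibition above the mean plus 3 SD of all compounds in the same screening run, cut at about 4.5% in these data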;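 note: 0% = IMP-1 with DMSO and 100% = DMSO wells lacking enzyme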
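System: purified IMP-1 / Input: IMP-1 dispensed at 0.2 nM / Medium: 50 mM HEPES pH 7.1, 50 µM ZnSO4, 0.05% Brij 35 / Timing: 15 min enzyme–compound preincubation, then 25 min nitrocefin reaction, 25 °C / Technique: plate fluorescence quenching by hydrolysis product, ex 480/em 530 nm / Repeats: singlicate testing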
VIM-2 inhibitor: inhibitors of Pseudomonas aeruginosa VIM-2 metallo-beta-lactamase. actives 0.89% (n = 290,000). inhibition, % at 5.6 µM. purified VIM-2, nitrocefin hydrolysis, epi-absorbance fluorescence. AID 1527;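 active = inhibition above the mean of all tested compounds plus 3 SD, cutoff set per screening run, cut at about 7.5% in these data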;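 note: red hydrolysis product quenches plate fluorescence so inhibitors raise well fluorescence; 0% = enzyme with DMSO and 100% = DMSO without enzyme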
FID counter: displaces DNA intercalator in HCV helicase counter-screen | DNA fluorescent intercalator displacement, fluorescence | inhibition, % at 7.9 µM | actives 0.17% (n = 290,000) | AID 1845; in the data active = inhibition above about 37%;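 note: 0% = vehicle and 100% = reference compound; higher means more ethidium bromide displaced from hairpin DNA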
SUMO HTRF inh: SUMOylation inhibition. HTRF SUMOylation assay, SAE1/SAE2 + UBC9, in vitro. AID 2006. actives 0.36% (n = 290,000). inhibition, % at 35 µM; in the data active = inhibition above about 50%, passing the limit was not always enough
Target sequence (P63279 whole entry, looked up): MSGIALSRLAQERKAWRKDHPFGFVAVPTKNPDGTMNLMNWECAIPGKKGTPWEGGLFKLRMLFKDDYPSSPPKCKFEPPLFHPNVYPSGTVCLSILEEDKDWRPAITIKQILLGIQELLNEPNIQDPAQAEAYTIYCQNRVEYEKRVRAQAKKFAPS
NALP1 yeast inh: blocks the NALP1 inflammasome reconstituted in yeast; S. cerevisiae NALP1/ASC/caspase-1 growth, X-gal OD620, 72 h; inhibition, % at 10 µM; actives 0.61% (n = 280,000); in the data active = inhibition mostly above about 24%, no sharp cut-off; inactive = mostly below about 32%
Mot1-301 SUMO: SUMOylation pathway inhibition by Mot1-301 growth rescue; growth rescue, % at 18.8 µM; S. cerevisiae Mot1-301 growth rescue, ATP luminescence, 38.5C; percent above DMSO median, 100 means doubled; actives 1% (n = 320,000);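 active = every valid replicate shows activation above 250% relative to neutral control wells; inactive = the rest, any valid replicate at or below 250%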;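 note: OY570 slx delta 5 strain wells were the positive control but not used for scaling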
* marks the source's active call; other numbers are inactive results; . = not tested or not shown; + = active, no number.

SMILES	IMP-1 inhibitor	VIM-2 inhibitor	FID counter	SUMO HTRF inh	NALP1 yeast inh	Mot1-301 SUMO
CC1CC(C)CN(C(=O)C(NS(=O)(=O)c2ccc(Br)s2)c2ccccc2)C1 (stereo not drawn)	-1	-1	-23	-2	31	29
CCN(CC)CCCNC(=O)c1cn(CC)c2cc(N3CCN(C(=O)c4ccco4)CC3)c(F)cc2c1=O	-3	12*	25	28	14	2
COc1ccc(S(=O)(=O)N2CCCCCC2)cc1C(=O)NCc1cccs1	.	.	.	.	.	-7
CCC(=O)Nc1cc(C(=O)O)ccc1Sc1ccc(C)cc1	0	2	-14	19	-4	2
c1cncc(CNc2cccc(-c3nc4ccccc4[nH]3)c2)c1	-4	-2	3	4	31	-12
O=C(/C=C/c1cccs1)Nc1ccc([N+](=O)[O-])cc1	-1	0	4	4	10	10
CC1c2ccccc2N(NC(=O)Cc2ccccc2)C1C (stereo not drawn)	-3	-4	-14	-3	-3	5
O=C(Nc1ccccc1)Nc1ccno1	0	1	-1	57*	13	-16
CC(C)c1ccc(NC(=O)C2CCCCC2C(=O)O)cc1 (stereo not drawn)	0	1	4	3	14	+
COc1ccccc1Nc1c2c(nc3ccc(N)cc13)CCCC2	-4	8.7*	4	-3	.	-18
CCOC(=O)c1ccc(NC(=O)NNC(=O)CCc2ccc(OC)cc2)cc1	0	-4	-24	13	6	-8
CC(C)N1C(=O)CC(Nc2cccc3cccc(N)c23)C1=O (stereo not drawn)	12*	-2	-8	87	-9	.
CCC(C(=O)NCCCN1CCCCCC1)n1nc(C)c2sc3ccccc3c2c1=O (stereo not drawn)	-6	-1	0	13	6	-7
O=C(CSc1nnc(NC(=O)c2ccccc2)s1)NCC1CCCO1 (stereo not drawn)	-3	11*	-9	9	12	-23
CCOc1cc(/C=N/n2cnnc2)ccc1OCC(=O)Nc1ccccc1OC	-4	7	-3	-21	3	8
CCc1cc(/C(Cc2cscn2)=N\O)c(O)cc1O	-4	-3	-8	-1	2	7
CCCN(CCC)CCCNC(=O)c1cc2c(=O)[nH]c3ccccc3c2s1	-5	9.7*	13	17	7	-13
CC(=O)Nc1cccc(NC(=O)c2cc(-c3cccnc3)nc3ccc(Br)cc23)c1	5.2*	0	-15	-23	22	-4
CCCc1cnc(NCCNCC(O)COc2ccc(Cl)c(Cl)c2)nc1 (stereo not drawn)	-3	-2	40*	-34	-2	10
CCN(CC)CCNC(=O)c1ccc(NC(=O)c2ccc(F)cc2F)cc1	-1	0	8	12	-13	-20
CNC(=O)c1c(C)[nH]c(=S)c(C#N)c1-c1ccco1	18*	1	-8	14	-1	0
O=C(Nc1ccc(Nc2ccncc2)cc1)c1ccc(Nc2ccnc3ccc([N+](=O)[O-])cc23)cc1	21*	36*	39*	69*	9	.
C#CCN1C(=O)S/C(=C\c2ccc(-c3ccc(Cl)c(C(=O)O)c3)o2)C1=O	-3	9.3*	-14	13	17	-1
Oc1ccc(N=C/C=C/c2ccc(Br)cc2)cc1-c1nc2ccccc2s1	-4	-3	-3	27	20	2
COc1cccc(CC(=O)OCC(=O)NNC(=O)c2ccc([N+](=O)[O-])cc2)c1	-3	-3	0	1	2	3
CC1=NN(c2ccc(Cl)c(C(=O)O)c2)C(=O)C1	-3	1	-5	90*	41	233
COc1cccc(CNC(=O)Cc2ccc(-c3ccccc3)cc2)c1	19*	-1	-31	17	-11	-11
